MLL AF4-AF9 inh – inhibitors of human MLL-AF4/AF9 interaction; AlphaScreen, biotin-AF4 peptide binding to FLAG-AF9; inhibition, % at 10 µM; actives 0.47% (n = 350,000);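 active = every replicate reaching a set inhibition limit, whatever the replicate mean, cut at about 25% in these data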;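 note: 0% = plate neutral control median and 100% = total signal loss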
Target sequence (P42568 whole entry, looked up): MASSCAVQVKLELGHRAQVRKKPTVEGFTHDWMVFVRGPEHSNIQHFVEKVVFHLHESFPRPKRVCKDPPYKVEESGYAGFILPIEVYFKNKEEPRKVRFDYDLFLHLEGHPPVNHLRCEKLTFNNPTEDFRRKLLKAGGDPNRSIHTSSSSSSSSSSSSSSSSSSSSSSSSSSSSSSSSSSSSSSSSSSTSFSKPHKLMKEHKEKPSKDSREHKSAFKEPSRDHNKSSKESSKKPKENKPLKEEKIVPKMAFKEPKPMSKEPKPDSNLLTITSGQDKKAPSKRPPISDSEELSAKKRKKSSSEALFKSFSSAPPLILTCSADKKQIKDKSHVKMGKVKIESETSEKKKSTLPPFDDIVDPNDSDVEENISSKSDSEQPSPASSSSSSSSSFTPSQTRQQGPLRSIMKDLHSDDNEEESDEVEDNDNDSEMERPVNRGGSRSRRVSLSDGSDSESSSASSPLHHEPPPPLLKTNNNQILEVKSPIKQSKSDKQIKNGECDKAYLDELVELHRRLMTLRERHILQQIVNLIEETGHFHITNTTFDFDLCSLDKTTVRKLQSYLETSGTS
RAD54 inh – RAD54 (human) branch migration inhibition. Q92698. RAD54 Holliday junction branch migration, FAM/BHQ fluorescence. inhibition, % at 10.4 µM. actives 0.14% (n = 360,000). AID 602329;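 active = mean normalized replicate activity at least 40 and at least half of replicates scoring 40 or more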;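 note: 0% = median of neutral control wells and 100% = median of positive control wells; inhibitors cause a drop in the FAM fluorescence signal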
RAD52 anneal inh – RAD52 (human) annealing inhibition; recombinant RAD52 DNA annealing, FRET fluorescence; P43351; actives 0.46% (n = 360,000); inhibition, % at 18.7 µM; AID 651710;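 active = every replicate showing at least 50% inhibition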
S100A4 inh HTS – inhibitors of human S100A4 binding to myosin IIA peptide | P26447 | S100A4/TAMRA-MyoIIA peptide fluorescence polarization | inhibition, % at 10.7 µM | actives 0.14% (n = 360,000) | AID 652163;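 active = mean inhibition of at least 70% across replicates, with every replicate also reaching that level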
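Test system – S100A4 monomer (human) · Compound – single-point compound testing · Schedule – 5 min incubation before reading · Probe or stimulus – TAMRA-labelled myosin IIA heavy-chain peptide probe, 5 nM · Benchmarks – neutral control DMSO, positive control TFP · Medium – Calcium-containing HEPES buffer, pH 7.2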
dFosB act – activators of mouse delta FosB homodimer. purified delta FosB, TAMRA-CDK5 oligo fluorescence polarization; percent of positive-control signal above neutral wells. activation, % at 25 µM. P13346. actives 0.99% (n = 340,000);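 active = mean activation above about 17%, with every replicate also reaching it, limit read from the data, passing the limit was not always enough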
Active calls of the source: *. In the library only some 1.5% were active in any assay of this set; here they are far more common.

Results for O=C([C@H]1[C@H](CO)[C@H]2Cn3c(cccc3=O)[C@H]2N1C(=O)C1CCCC1)N1CCOCC1 ?
MLL AF4-AF9 inh: -2; RAD52 anneal inh: -9; S100A4 inh HTS: -3

What do the screens show for `CS(=O)(=O)N1[C@@H]2c3ccc(-c4ccc(F)cc4)c(=O)n3C[C@H]1[C@H](CO)[C@H]2C(=O)N1CCOCC1`?
MLL AF4-AF9 inh: 0; RAD54 inh: -3; RAD52 anneal inh: 5

What do the screens show for `CC(=O)Nc1ccc(NC(=O)C(C)OC(=O)/C(C#N)=C/c2ccc(N(C)C)cc2)cc1` (stereo unspecified)?
MLL AF4-AF9 inh: 3; RAD54 inh: -16; RAD52 anneal inh: -186; S100A4 inh HTS: -66; dFosB act: 36*

Results for CCOc1ccccc1CNC(=O)CCCc1cn(C)c2ccccc12 ?
MLL AF4-AF9 inh: 49*; RAD54 inh: -7; RAD52 anneal inh: -14; S100A4 inh HTS: -3; dFosB act: -5

Results for Cc1ccc(S(=O)(=O)N[C@H]2C=C[C@@H](CC(=O)NC3CCCCC3)O[C@@H]2CO)cc1 ?
MLL AF4-AF9 inh: -1; RAD54 inh: 3; RAD52 anneal inh: -10; S100A4 inh HTS: 95*

What do the screens show for `CC(=O)[C@@]1(O)Cc2c(O)c3c(c(O)c2[C@H](O[C@H]2C[C@H](N)[C@H](O)[C@H](C)O2)C1)C(=O)c1ccccc1C3=O`?
MLL AF4-AF9 inh: 25*; RAD54 inh: -492; RAD52 anneal inh: inactive; S100A4 inh HTS: active

How did CN(C)c1ccc(NC(=O)c2sc(SCC(=O)Nc3ccc(Br)cc3)nc2N)cc1 do in these assays?
RAD54 inh: -5; dFosB act: 28*

Results for C[C@@H]1ON(C)[C@H]2C[C@H]3c4cc(Nc5ccccc5)ccc4CCN3C[C@@H]12 ?
RAD52 anneal inh: 3; S100A4 inh HTS: 14

Results for C/C=C/c1ccc2c(c1)O[C@H](CN(C)C(=O)C1CCOCC1)[C@H](C)CN([C@@H](C)CO)S2(=O)=O ?
MLL AF4-AF9 inh: -2; RAD54 inh: 0; RAD52 anneal inh: 0; S100A4 inh HTS: -18

How did C[C@@H]1CN([C@H](C)CO)C(=O)c2cc(C3=CCCCC3)cnc2O[C@@H]1CN(C)Cc1ccncc1 do in these assays?
MLL AF4-AF9 inh: -1; RAD52 anneal inh: 5; S100A4 inh HTS: 0

Results for COc1ccc(OC)c(CN2CCN(C(=O)c3cc(S(=O)(=O)Nc4ccccc4OC)ccc3C)CC2)c1 ?
MLL AF4-AF9 inh: 4; RAD54 inh: 1; RAD52 anneal inh: -1; S100A4 inh HTS: 0; dFosB act: -5

What do the screens show for `OC(COc1ccccc1)CN1CCN(CC(O)COc2ccccc2)CC1` (stereo unspecified)?
MLL AF4-AF9 inh: 3; RAD52 anneal inh: -13; S100A4 inh HTS: -4; dFosB act: -9

What do the screens show for `O=C(C[C@@H]1C[C@@H]2c3cc(NS(=O)(=O)c4ccc(F)cc4)ccc3O[C@@H]2[C@H](CO)O1)NCc1ccc(-c2ccccc2)cc1`?
MLL AF4-AF9 inh: -1; RAD54 inh: -6; RAD52 anneal inh: -5; S100A4 inh HTS: 2

Results for CC(=O)N1[C@@H](CO)[C@@H]2c3ccccc3N(S(=O)(=O)c3ccccc3F)C[C@@H]21 ?
MLL AF4-AF9 inh: -1; RAD54 inh: -31; RAD52 anneal inh: -4; S100A4 inh HTS: -20

Results for COc1ccc(Nc2nc(N3CCCCC3)c3ccccc3n2)cc1 ?
RAD54 inh: 10; dFosB act: 3

How did COc1ccc(CN(C)C[C@H]2OCCCC[C@@H](C)Oc3ccc(NC(=O)Nc4ccc5c(c4)OCO5)cc3C(=O)N([C@H](C)CO)C[C@H]2C)cc1 do in these assays?
MLL AF4-AF9 inh: 23; RAD54 inh: -7; RAD52 anneal inh: 11; S100A4 inh HTS: 120*

How did CCSc1nsc(NC(=O)Nc2ccc(F)cc2F)n1 do in these assays?
RAD54 inh: 12; dFosB act: 23*

What do the screens show for `COc1ccc(NC(=O)N(C)C[C@H]2Oc3ncc(-c4cccnc4)cc3C(=O)N([C@@H](C)CO)C[C@@H]2C)cc1`?
MLL AF4-AF9 inh: -4; RAD54 inh: -8; RAD52 anneal inh: -11; S100A4 inh HTS: -5

How did Cc1cc2ccccn2c1C(=O)c1cc([N+](=O)[O-])cc([N+](=O)[O-])c1 do in these assays?
MLL AF4-AF9 inh: 33*; RAD52 anneal inh: -4; S100A4 inh HTS: -1; dFosB act: -2

How did Cn1c(=O)cc(SCC(=O)NCCCN2CCOCC2)c2ccccc21 do in these assays?
RAD54 inh: -8; dFosB act: 4

How did CCN(CC)CCN(C(=O)c1ccc(C(=O)c2ccccc2)cc1)c1nc2cc3c(cc2s1)OCO3 do in these assays?
MLL AF4-AF9 inh: 3; RAD54 inh: -1; RAD52 anneal inh: -13; S100A4 inh HTS: 2; dFosB act: 48*
